In ChEMBL document CHEMBL1795307, “Synthesis and anti-inflammatory activity of some novel 3-phenyl-N-[3-(4-phenylpiperazin-1yl)propyl]-1H-pyrazole-5-carboxamide derivatives” (2011):

Key:
Assay type in all cases: functional
Rattus norvegicus [1] = assay: Antiinflammatory activity against carrageenan-induced paw edema in rat at 100 mg/kg, po administered 1 hr before carrageenan challenge measured after 2 hrs relative to control
Method in brief: (§1)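 Rats of either sex (130–180 g), fasted ≥16 h with water available, six per group. Compound given orally in 1% CMC solution 1 h before 0.1 mL of 1% carrageenan suspension injected into hind paw; controls received vehicle. Paw volume read by mercury-displacement plethysmometer before and 1, 2, 3, 4 h after carrageenan. Percent inhibition from mean paw-volume increase versus control.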

Rattus norvegicus [2] = assay: Antiinflammatory activity against carrageenan-induced paw edema in rat at 100 mg/kg, po administered 1 hr before carrageenan challenge measured after 3 hrs relative to control; method in brief: as §1
Rattus norvegicus [3] = assay: Antiinflammatory activity against carrageenan-induced paw edema in rat at 100 mg/kg, po administered 1 hr before carrageenan challenge measured after 4 hrs relative to control; method in brief: as §1
Rattus norvegicus [4] = assay: Antiinflammatory activity against carrageenan-induced paw edema in rat at 100 mg/kg, po administered 1 hr before carrageenan challenge measured after 1 hr relative to control; method in brief: as §1

| SMILES | Activity (Rattus norvegicus [1]) [%] | Activity (Rattus norvegicus [2]) [%] | Activity (Rattus norvegicus [3]) [%] | Activity (Rattus norvegicus [4]) [%] |
| --- | --- | --- | --- | --- |
| O=C(NCCCN1CCN(c2ccccc2)CC1)c1cc(-c2ccccc2)n[nH]1 | 55.5 | 61.9 | 58.8 | 47.3 |
| COc1ccc(-c2cc(C(=O)NCCCN3CCN(c4ccccc4)CC3)[nH]n2)cc1 | 69.4 | 75 | 70 | 55.2 |
| COc1cccc(-c2cc(C(=O)NCCCN3CCN(c4ccccc4)CC3)[nH]n2)c1 | 62.5 | 65.2 | 64.4 | 52.6 |
| Cc1ccc(-c2cc(C(=O)NCCCN3CCN(c4ccccc4)CC3)[nH]n2)cc1 | 55.5 | 67.3 | 63.3 | 60.5 |
| Cc1cccc(-c2cc(C(=O)NCCCN3CCN(c4ccccc4)CC3)[nH]n2)c1 | 65.2 | 70.6 | 70 | 60.5 |
| O=C(NCCCN1CCN(c2ccccc2)CC1)c1cc(-c2ccc([N+](=O)[O-])cc2)n[nH]1 | 75.6 | 76 | 72.2 | 53.9 |
| O=C(NCCCN1CCN(c2ccccc2)CC1)c1cc(-c2cccc([N+](=O)[O-])c2)n[nH]1 | 75 | 78 | 75.5 | 67 |
| CC(C)Cc1ccc(C(C)C(=O)O)cc1 (stereo unspecified) [IBUPROFEN] |  | 72.8 | 63.3 | 42.1 |
